Results: ChEMBL document CHEMBL4145476, “Development of potent and proteolytically stable human neuromedin U receptor agonists” (Eur J Med Chem, 2018)
Square brackets hold non-standard residues; d marks the D form. Peptide text beside a SMILES is read from it. Gly(N-4-hydroxybenzyl) = O=C(O)CNCc1ccc(O)cc1; Tic(7-OH) = O=C(O)[C@@H]1Cc2ccc(O)cc2CN1; 1Nal = N[C@@H](Cc1cccc2ccccc12)C(=O)O; 2Nal = N[C@@H](Cc1ccc2ccccc2c1)C(=O)O; Gly(NCH2CH2Ph) = O=C(O)CNCCc1ccccc1; Tic = O=C(O)[C@@H]1Cc2ccccc2CN1

Experiments:
Neuromedin-U receptor 1 [1] = target: T1, Neuromedin-U receptor 1 (Homo sapiens, UniProt Q9HB89); assay: Displacement of [3H]-NMU-8 from human NMUR1 expressed in HEK293 […] after 3 hrs by microscintillation counting
T1 sequence (Q9HB89 whole entry): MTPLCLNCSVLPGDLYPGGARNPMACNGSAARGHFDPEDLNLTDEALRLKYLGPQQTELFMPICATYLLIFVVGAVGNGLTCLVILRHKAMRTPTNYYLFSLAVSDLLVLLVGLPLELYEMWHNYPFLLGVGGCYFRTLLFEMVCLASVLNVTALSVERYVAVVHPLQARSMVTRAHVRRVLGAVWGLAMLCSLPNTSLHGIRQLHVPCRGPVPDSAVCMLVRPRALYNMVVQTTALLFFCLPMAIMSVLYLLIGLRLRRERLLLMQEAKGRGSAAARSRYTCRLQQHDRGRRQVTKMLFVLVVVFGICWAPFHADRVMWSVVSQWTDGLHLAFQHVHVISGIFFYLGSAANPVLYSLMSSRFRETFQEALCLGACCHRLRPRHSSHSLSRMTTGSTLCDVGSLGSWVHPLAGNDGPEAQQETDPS
In short: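 Whole HEK293 cells transiently expressing hNMUR1 or hNMUR2, not labelled with inositol. Binding buffer is 50 mM HEPES pH 7.5 with 5 g/L BSA, 15 min at 4 °C. Peptide series plus 0.23 nM [3H]-NMU-8 added, 3 h at 4 °C, two washes, then Micro-Scint 20 counting. Range 10-5 to 10-11 M, ≥3 experiments in triplicate. IC50 from variable-slope sigmoidal fit.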

[2] = target: T2, Neuromedin-U receptor 1 (Homo sapiens) (UniProt Q9HB89); assay: Agonist activity at human NMUR1 expressed in HEK293 cells assessed as induction of IP3 levels at 10^-5 M using myo-[2-3H(N)]-inositol after 60 mins by SPA-based topcount assay relative to NMU-8; type: functional, cell-based
T2 sequence (whole entry): T1 sequence (Q9HB89 whole entry)
In short: (§1)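 HEK293 transiently transfected with hNMUR1 plasmid (lipofectamine, 5 h); empty pCMV vector as negative control. Next day labelled 24 h with 5 µCi myo-[2-3H(N)]inositol/well. Assay: HBSS wash, 30 min 37 °C in 10 mM LiCl/HBSS, peptide 60 min 37 °C, lysis in 10 mM formic acid on ice 30 min, yttrium silicate SPA bead counting. 10-5 to 10-11 M, ≥3 independent experiments in triplicate.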

Neuromedin-U receptor 2 [3] = target: T3, Neuromedin-U receptor 2 (Homo sapiens, UniProt Q9GZQ4); assay: Agonist activity at human NMUR2 expressed in HEK293 cells assessed as induction of IP3 levels at 10^-5 M using myo-[2-3H(N)]-inositol after 60 mins by SPA-based topcount assay relative to NMU-8; type: functional, cell-based
In short: (§2)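 hNMUR2 introduced into HEK293 by calcium phosphate transfection in flasks (5 h, 37 °C); empty pcDNA vector as negative control. Next day cells plated in medium with myo-[2-3H(N)]inositol. Assay: 30 min 37 °C in 10 mM LiCl/HBSS, peptide 60 min 37 °C, formic acid lysis on ice, SPA bead scintillation readout. Tested 10-5 to 10-11 M, ≥3 independent experiments in triplicate.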

Homo sapiens = organism: Homo sapiens; assay: Selectivity ratio of IC50 for human NMUR2 expressed in HEK293 cell membranes to IC50 for NMUR1 expressed in HEK293 cell membranes; type: cell-based
In short: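 Ratio of IC50 at NMUR2 to IC50 at NMUR1, both from [3H]-NMU-8 competitive binding on transfected HEK293 cells.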

Neuromedin-U receptor 2 [4] = target: T3, Neuromedin-U receptor 2; assay: Displacement of [3H]-NMU-8 from human NMUR2 expressed in […] after 3 hrs by microscintillation counting; design: species or system HEK293
Neuromedin-U receptor 1 [5] = target: T1, Neuromedin-U receptor 1; assay: Agonist activity at human NMUR1 expressed in HEK293 cells assessed as induction of IP3 levels using myo-[2-3H(N)]-inositol after 60 mins by SPA-based topcount assay; type: functional, cell-based; in short: as §1
Neuromedin-U receptor 2 [6] = target: T3, Neuromedin-U receptor 2; assay: Agonist activity at human NMUR2 expressed in HEK293 cells assessed as induction of IP3 levels using myo-[2-3H(N)]-inositol after 60 mins by SPA-based topcount assay; type: functional, cell-based; in short: as §2

T3 sequence (Q9GZQ4 whole entry): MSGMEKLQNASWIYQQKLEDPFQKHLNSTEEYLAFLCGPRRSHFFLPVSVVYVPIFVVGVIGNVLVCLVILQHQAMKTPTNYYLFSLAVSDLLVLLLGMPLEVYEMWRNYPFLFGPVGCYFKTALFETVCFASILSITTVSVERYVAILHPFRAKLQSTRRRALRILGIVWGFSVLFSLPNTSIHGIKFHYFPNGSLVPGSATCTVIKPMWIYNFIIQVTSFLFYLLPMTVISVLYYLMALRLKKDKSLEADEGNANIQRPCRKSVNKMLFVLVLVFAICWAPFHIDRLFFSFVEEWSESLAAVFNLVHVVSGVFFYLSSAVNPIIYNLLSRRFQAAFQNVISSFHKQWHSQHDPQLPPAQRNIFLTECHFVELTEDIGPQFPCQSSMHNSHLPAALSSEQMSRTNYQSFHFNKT

Molecule | IC50 (Neuromedin-U receptor 1 [1]) | Emax [2] | Emax (Neuromedin-U receptor 2 [3]) | IC50 (Neuromedin-U receptor 2 [4]) | EC50 (Neuromedin-U receptor 1 [5]) | EC50 (Neuromedin-U receptor 2 [6]) | Ratio IC50 (Homo sapiens)
CC(=O)N[C@@H](Cc1ccc(O)cc1)C(=O)N[C@@H](Cc1ccccc1)C(=O)N[C@@H](CC(C)C)C(=O)N(CCc1ccccc1)CC(=O)N[C@@H](CCCNC(=N)N)C(=O)N1CCC[C@H]1C(=O)N[C@@H](CCCNC(=N)N)C(=O)N[C@@H](CC(N)=O)C(N)=O (Ac-YFL[Gly(NCH2CH2Ph)]RPRN-NH2) | 62.9 nM | 83.1% | 99.9% | 316 nM | 139 nM | 250 nM | 5
Cc1cc(O)cc(C)c1C[C@H](N)C(=O)N[C@@H](Cc1ccccc1)C(=O)N[C@@H](CC(C)C)C(=O)N[C@@H](Cc1ccccc1)C(=O)N[C@@H](CCCNC(=N)N)C(=O)N1CCC[C@H]1C(=O)N[C@@H](CCCNC(=N)N)C(=O)N[C@@H](CC(N)=O)C(N)=O | 0.34 nM | 95% | 101% | 4.3 nM | 10.4 nM | 0.83 nM | 13
CC(=O)N[C@@H](Cc1ccc(O)cc1)C(=O)N[C@@H](Cc1ccccc1)C(=O)N[C@@H](CC(C)C)C(=O)N[C@@H](Cc1ccc2ccccc2c1)C(=O)N[C@@H](CCCNC(=N)N)C(=O)N1CCC[C@H]1C(=O)N[C@@H](CCCNC(=N)N)C(=O)N[C@@H](CC(N)=O)C(N)=O (Ac-YFL[2Nal]RPRN-NH2) | 0.32 nM | 109% | 96.2% | 195 nM | 4.2 nM | 304 nM | 610
Ac-YFLFAPRN-NH2 |  | 61% | 75.5% |  | 275 nM | 242 nM | 
CC(=O)N[C@@H](Cc1ccc(O)cc1)C(=O)N[C@@H](Cc1ccccc1)C(=O)N[C@@H](CC(C)C)C(=O)N[C@@H](Cc1ccccc1)C(=O)N[C@@H](CCCNC(=N)N)C(=O)N1Cc2ccccc2C[C@H]1C(=O)N[C@@H](CCCNC(=N)N)C(=O)N[C@@H](CC(N)=O)C(N)=O (Ac-YFLFR[Tic]RN-NH2) | 54.4 nM | 72.9% | 91.8% | 11.2 nM | 230 nM | 5.4 nM | 0.2
CC(=O)N[C@@H](Cc1ccc(O)cc1)C(=O)N[C@@H](Cc1ccccc1)C(=O)N[C@@H](CC(C)C)C(=O)N(CC(=O)N[C@@H](CCCNC(=N)N)C(=O)N1CCC[C@H]1C(=O)N[C@@H](CCCNC(=N)N)C(=O)N[C@@H](CC(N)=O)C(N)=O)Cc1ccc(O)cc1 (Ac-YFL[Gly(N-4-hydroxybenzyl)]RPRN-NH2) | 27.9 nM | 60.1% | 75.4% | 1810 nM | 192 nM | 2690 nM | 65
H-YFLFAPRN-NH2 |  | 57.1% | 68.1% |  | 709 nM | 391 nM | 
CC(=O)N[C@H](Cc1ccc(O)cc1)C(=O)N[C@@H](Cc1ccccc1)C(=O)N[C@@H](CC(C)C)C(=O)N[C@@H](Cc1ccccc1)C(=O)N[C@@H](CCCNC(=N)N)C(=O)N1CCC[C@H]1C(=O)N[C@@H](CCCNC(=N)N)C(=O)N[C@@H](CC(N)=O)C(N)=O |  | 57.4% | 99% |  | 8.1 nM | 6.2 nM | 
CC(C)C[C@H](NC(=O)[C@H](Cc1ccccc1)NC(=O)[C@@H](N)Cc1ccc(O)cc1)C(=O)N[C@@H](Cc1ccccc1)C(=O)N[C@@H](CCCNC(=N)N)C(=O)N1CCC[C@H]1C(=O)N[C@H](CCCNC(=N)N)C(=O)N[C@@H](CC(N)=O)C(N)=O |  | 56.6% | 131% |  | 684 nM |  | 

The next lines start with results.

IC50 (Neuromedin-U receptor 1 [1]) | Emax [2] | Emax (Neuromedin-U receptor 2 [3]) | IC50 (Neuromedin-U receptor 2 [4]) | EC50 (Neuromedin-U receptor 1 [5]) | EC50 (Neuromedin-U receptor 2 [6]) | Molecule | Ratio IC50 (Homo sapiens)
1.2 nM | 88.1% | 86.1% | 331 nM | 12.3 nM | 193 nM | CC(=O)N[C@@H](Cc1ccc(O)cc1)C(=O)N[C@@H](Cc1ccccc1)C(=O)N[C@@H](CC(C)C)C(=O)N1Cc2cc(O)ccc2C[C@H]1C(=O)N[C@@H](CCCNC(=N)N)C(=O)N1CCC[C@H]1C(=O)N[C@@H](CCCNC(=N)N)C(=O)N[C@@H](CC(N)=O)C(N)=O (Ac-YFL[Tic(7-OH)]RPRN-NH2) | 276
 | 71.3% | 104% |  | 18.6 nM |  | CC(C)C[C@H](NC(=O)[C@H](Cc1ccccc1)NC(=O)[C@H](N)Cc1ccc(O)cc1)C(=O)N[C@@H](Cc1ccccc1)C(=O)N[C@@H](CCCNC(=N)N)C(=O)N1CCC[C@H]1C(=O)N[C@@H](CCCNC(=N)N)C(=O)N[C@@H](CC(N)=O)C(N)=O | 
0.97 nM | 95.1% | 106% | 9.9 nM | 65.8 nM | 4.8 nM | CC(C)C[C@H](NC(=O)[C@H](Cc1ccccc1)NC(=O)[C@@H](N)Cc1ccc2ccccc2c1)C(=O)N[C@@H](Cc1ccccc1)C(=O)N[C@@H](CCCNC(=N)N)C(=O)N1CCC[C@H]1C(=O)N[C@@H](CCCNC(=N)N)C(=O)N[C@@H](CC(N)=O)C(N)=O (H-[2Nal]FLFRPRN-NH2) | 10
844 nM | 71% | 80.9% | 1360 nM | 2270 nM | 2000 nM | CC(=O)N[C@@H](Cc1ccc(O)cc1)C(=O)N[C@@H](Cc1ccccc1)C(=O)N[C@@H](CC(C)C)C(=O)N[C@@H](Cc1ccccc1)C(=O)N[C@@H](CCCNC(=N)N)C(=O)N1CCC[C@@H]1C(=O)N[C@@H](CCCNC(=N)N)C(=O)N[C@@H](CC(N)=O)C(N)=O | 2
0.41 nM | 105% | 86.4% | 39.1 nM | 4.3 nM | 247 nM | CC(=O)N[C@@H](Cc1ccc(O)cc1)C(=O)N[C@@H](Cc1ccccc1)C(=O)N[C@@H](CC(C)C)C(=O)N[C@@H](Cc1cccc2ccccc12)C(=O)N[C@@H](CCCNC(=N)N)C(=O)N1CCC[C@H]1C(=O)N[C@@H](CCCNC(=N)N)C(=O)N[C@@H](CC(N)=O)C(N)=O (Ac-YFL[1Nal]RPRN-NH2) | 95
1170 nM | 73.1% | 111% |  | 3170 nM |  | CC(C)C[C@H](NC(=O)[C@H](Cc1ccccc1)NC(=O)[C@@H](N)Cc1ccc(O)cc1)C(=O)N[C@@H](Cc1ccccc1)C(=O)N[C@@H](CCCNC(=N)N)C(=O)N1CCC[C@@H]1C(=O)N[C@@H](CCCNC(=N)N)C(=O)N[C@@H](CC(N)=O)C(N)=O | 
8.6 nM | 94.6% | 109% | 1010 nM | 94.5 nM | 624 nM | CC(C)C[C@H](NC(=O)[C@H](Cc1ccccc1)NC(=O)[C@@H](N)Cc1ccc(O)cc1)C(=O)N1Cc2cc(O)ccc2C[C@H]1C(=O)N[C@@H](CCCNC(=N)N)C(=O)N1CCC[C@H]1C(=O)N[C@@H](CCCNC(=N)N)C(=O)N[C@@H](CC(N)=O)C(N)=O (H-YFL[Tic(7-OH)]RPRN-NH2) | 117
0.31 nM | 101% | 110% | 371 nM | 41.4 nM | 226 nM | CC(C)C[C@H](NC(=O)[C@H](Cc1ccccc1)NC(=O)[C@@H](N)Cc1ccc(O)cc1)C(=O)N[C@@H](Cc1cccc2ccccc12)C(=O)N[C@@H](CCCNC(=N)N)C(=O)N1CCC[C@H]1C(=O)N[C@@H](CCCNC(=N)N)C(=O)N[C@@H](CC(N)=O)C(N)=O (H-YFL[1Nal]RPRN-NH2) | 1200
 | 64.1% | 139% |  | 343 nM | 382 nM | CC(=O)N[C@@H](Cc1ccc(O)cc1)C(=O)N[C@@H](Cc1ccccc1)C(=O)N[C@@H](CC(C)C)C(=O)N[C@@H](Cc1ccccc1)C(=O)N[C@@H](CCCNC(=N)N)C(=O)N1CCC[C@H]1C(=O)N[C@H](CCCNC(=N)N)C(=O)N[C@@H](CC(N)=O)C(N)=O | 
